Results collected from several papers.
Lines come from different studies, so protocols differ.
Target: RAC-beta serine/threonine-protein kinase (AKT2, Homo sapiens, UniProt P31751)

Structure (SMILES) | assay | setting | quantity | result
O=C(NS(=O)(=O)c1ccc(NCC2CCOCC2)c([N+](=O)[O-])c1)c1ccc(N2CCN(Cc3ccc(C(F)(F)F)cc3-c3ccc(Cl)cc3)CC2)cc1Oc1cnc2[nH]ccc2c1 | cell-free assay, competition with immobilised ligand | 1 µM | remaining binding | 100%
O=C(Nc1cnn(-c2csc(C(=O)NC3COC3)c2)c1)Nc1c(F)cccc1Cl | enzyme activity, inhibitor | 5 µM | remaining activity | 104%
CCCOc1ccc(OC)c(F)c1C(=O)c1ccc(C(=O)N[C@@H]2CNC[C@H]2NC(=O)c2ccc3[nH]ncc3c2)cc1 | enzyme activity, inhibitor | 10 µM | remaining activity | 49%
CN(c1ncccc1CNc1nc(Nc2ccc3c(c2)CC(=O)N3)ncc1C(F)(F)F)S(C)(=O)=O | enzyme activity, inhibitor | 1 µM | inhibition | 1.6%
O=S(=O)(NCCNC/C=C/c1ccc(Br)cc1)c1cccc2cnccc12 | cell-free assay | 0.5 µM | remaining signal | 75.4%
Nc1nc(Nc2ccccc2)sc1C(=O)c1c(F)cccc1F | enzyme activity, inhibitor | 10 µM | remaining activity | 85%
CC(C)c1ccc(NC(=O)c2cccs2)c(-c2nc3ccccc3[nH]c2=O)c1 | enzyme activity, inhibitor | 1 µM | activity vs control | 102%
COc1cc(Nc2cnc(C#N)c(O[C@H](C)CN(C)C)n2)ncc1-c1cnn(C)c1 | enzyme activity, inhibitor, radiometric | 1 µM | remaining activity | 81%
O=C(N[C@H]1CCCCC/C=C\C2C[C@@]2(C(=O)O)NC(=O)[C@@H]2C[C@@H](Oc3ccncc3)CN2C1=O)OC1CCCC1 (stereo partly drawn) | binding, competition with immobilised ligand | 1 µM | remaining binding | 85%
FC(F)c1nc2ccccc2n1-c1nc(N2CCOCC2)nc(N2CCOCC2)n1 | enzyme activity, inhibitor | 10 µM | remaining activity | 84%
CSc1cccnc1N1CCN(Cc2nc3ccccc3[nH]2)CC1 | cell-free assay, competition with immobilised ligand | 1 µM | remaining binding | 98%
C=CC(=O)Nc1cc(Nc2nccc(Nc3cc(Cl)c(F)cc3C(C)(C)O)n2)c(OC)cc1N1CC[C@@H](N(C)C)C1 | enzyme activity, inhibitor | 1 µM | inhibition | -10%
COc1cc2ncnc(Nc3ccc(Oc4ccccc4)c(C)c3C)c2cc1OC | enzyme activity, inhibitor | 1 µM | inhibition | 1%
CC(=O)N1CCC(c2ccc(C(=O)NC3=NCCN3)cc2C(F)(F)F)CC1 | cell-free assay, competition with immobilised ligand | 1 µM | remaining binding | 91%
O=C(Nc1cc(-c2ccc(Cl)cc2)[nH]n1)C1CCCCC1 | enzyme activity, inhibitor | 10 µM | activity vs control | 75%
Cc1cc(NC(=O)c2cccc3cc(-c4cccc5[nH]nc(N)c45)ccc23)ccc1F | enzyme activity, inhibitor | 0.1 µM | activity vs control | 123%
COc1cc(Cl)c(C(=O)N[C@@H](CN[C@H]2CC[C@@H](N)CC2)Cc2ccc(C#N)cc2)cc1-c1ccc(CN[C@H](C)c2ccc(C)cc2)o1 | enzyme activity, inhibitor | 1 µM | remaining activity | 65%
Cc1nccc(COC(=O)N2C[C@@H]3[C@@H](CNC(=O)c4ccc5[nH]nnc5c4)[C@@H]3C2)n1 | cell-free assay, competition with immobilised ligand | 1 µM | remaining binding | 98%
O=C1Nc2ccc(Cl)cc2C1=Cc1cc(Cl)c(O)c(Cl)c1 | cell-free assay | 0.5 µM | remaining signal | 93.9%
CC(C)(C)c1nc2c(s1)c1nc(N)ncc1c1ccc(NS(=O)(=O)c3c(F)cccc3F)c(F)c12 | enzyme activity, inhibitor, radiometric | 1 µM | remaining activity | 114%
O=C(Nc1cnn(-c2csc(C(=O)NC3COC3)c2)c1)Nc1ccccc1Cl | enzyme activity, inhibitor | 5 µM | remaining activity | 88.2%
CNc1cccc2cc(C(=O)Nc3ccc(C(=O)O)cc3)c(=O)[nH]c12 | enzyme activity, inhibitor | 10 µM | inhibition | 3.3%
CCC(=O)N[C@H]1CC[C@@H](C(=O)N(C)c2ccc(-c3nc4ccccc4o3)cc2)C1 | cell-free assay, competition with immobilised ligand | 1 µM | remaining binding | 89%
Nc1nc(Nc2ccc(S(N)(=O)=O)cc2)nn1C(=O)c1c(F)cccc1F | cell-free assay | 0.5 µM | remaining signal | 107%
COc1ccc2c(c1)O[C@H](c1ccc(OC)c(OC)c1)C[C@@H]2NC(=O)C1(c2ccc3c(c2)OC(F)(F)O3)CC1 | cell-free assay, competition with immobilised ligand | 1 µM | remaining binding | 96%
Cc1ccc(Nc2nccc(N(C)c3ccc4c(C)n(C)nc4c3)n2)cc1S(N)(=O)=O | enzyme activity, inhibitor | 0.5 µM | remaining activity | 107%
CC(C)(O)[C@H]1CC[C@H](Nc2ccc3ncc(-c4cccc(C(F)(F)F)c4)n3n2)CC1 | enzyme activity, inhibitor | 1 µM | remaining activity | 102%
O=S(=O)(NC1CCC(c2cc(F)ccc2F)(S(=O)(=O)c2ccc(Cl)cc2)CC1)C(F)(F)F (stereo not drawn) | cell-free assay, competition with immobilised ligand | 1 µM | remaining binding | 99%
COc1cc(/C=C/C(=O)CC(=O)/C=C/c2ccc(O)c(OC)c2)ccc1O | enzyme activity, inhibitor | 1 µM | activity vs control | 70%
Nc1ncnc2occ(-c3ccc(NC(=O)Nc4cc(C(F)(F)F)ccc4F)cc3)c12 | cell-free assay, inhibitor | 20 µM | remaining signal | 95%
